Consider 8 compounds from ChEMBL document CHEMBL1149590, “Synthesis and evaluation of homo-bivalent GnRHR ligands” (Bioorg Med Chem, 2007).

The target of assay [1] is T1, Gonadotropin-releasing hormone receptor (Homo sapiens, UniProt P30968).
T1 sequence (P30968 whole entry): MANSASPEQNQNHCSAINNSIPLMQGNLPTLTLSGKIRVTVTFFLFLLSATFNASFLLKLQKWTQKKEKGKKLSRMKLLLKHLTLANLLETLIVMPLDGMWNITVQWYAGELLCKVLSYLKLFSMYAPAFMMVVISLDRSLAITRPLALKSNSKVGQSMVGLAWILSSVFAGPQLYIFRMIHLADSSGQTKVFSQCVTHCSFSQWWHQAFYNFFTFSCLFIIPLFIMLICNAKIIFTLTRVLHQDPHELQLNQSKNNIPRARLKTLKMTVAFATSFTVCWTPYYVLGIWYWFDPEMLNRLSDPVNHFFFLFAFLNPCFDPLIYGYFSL
Description: Displacement of [125I]triptorelin from human GnRHR expressed in CHO cells. Type of assay: cell-based. An outline of the steps: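 Membranes from CHO cells expressing wild-type human GnRHR (20 µg protein) incubated with [125I]triptorelin (30,000 cpm) and five competitor concentrations in 50 mM Tris-HCl pH 7.4, 2 mM MgCl2, 0.1% BSA, 45 min at 22 °C. Nonspecific binding defined with 1 µM ganirelix. Filtration, gamma counting. Ki from IC50 via Cheng-Prusoff (Kd 1.1 nM); at least three experiments in duplicate.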

Assay [2] deals with T2, Gonadotropin-releasing hormone receptor (Homo sapiens) (UniProt P30968).
T2 sequence (whole entry): T1 sequence (P30968 whole entry)
Nature of the assay: Displacement of [125I]triptorelin from human GnRHR expressed in CHO cells at 1 uM. Type of assay: cell-based. In outline: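 Single-point displacement at 1 μM test compound. CHO membranes bearing wild-type human GnRHR (20 µg protein) incubated 45 min at 22 °C with [125I]triptorelin (30,000 cpm) in Tris-HCl pH 7.4 containing MgCl2 and BSA. Nonspecific binding taken with 1 µM ganirelix, total binding with buffer. Bound radioligand recovered by filtration and gamma-counted; percent displacement reported.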

Assay [3] addresses T1, Gonadotropin-releasing hormone receptor. Description: Antagonist activity at human GnRHR expressed in CHO cells after 30 mins by luciferase reporter gene assay. Type of assay: functional, cell-based.

Each structure is given as a SMILES string.

`CCNC(=O)Nc1ccc(-c2nc3n(Cc4c(F)cccc4F)cc(C(=O)OCC)c(=O)n3c2CN(CC(=O)NCc2cn(CCOCCOCCOCCn3cc(CNC(=O)CN(Cc4ccccc4)Cc4c(-c5ccc(NC(=O)NCC)cc5)nc5n(Cc6c(F)cccc6F)cc(C(=O)OCC)c(=O)n45)nn3)nn2)Cc2ccccc2)cc1` gave a Ki in assay [1] of 69.2 nM. In assay [2], this compound gave an Activity of 71%. In assay [3], this compound gave an IC50 of 1320 nM.
In the same order, the values of `C#CCNC(=O)Nc1ccc(-c2nc3n(Cc4c(F)cccc4F)cc(C(=O)OCC)c(=O)n3c2CN(C)Cc2ccccc2)cc1` are 1.35 nM, 98% and 676 nM.
In the same order, the values of `CCNC(=O)Nc1ccc(-c2nc3n(Cc4c(F)cccc4F)cc(C(=O)OCC)c(=O)n3c2CN(C)Cc2ccccc2)cc1` are 4.79 nM, 99% and 70.8 nM.
In the same order, the values of `C#CCNC(=O)c1cn(Cc2c(F)cccc2F)c2nc(-c3ccc(NC(=O)NCC)cc3)c(CN(C)Cc3ccccc3)n2c1=O` are 162 nM, 85% and 7080 nM.
In the case of `CCOC(=O)c1cn(Cc2c(F)cccc2F)c2nc(-c3ccc(NC(=O)NCc4cn(CCOCCOCCOCCn5cc(CNC(=O)Nc6ccc(-c7nc8n(Cc9c(F)cccc9F)cc(C(=O)OCC)c(=O)n8c7CN(C)Cc7ccccc7)cc6)nn5)nn4)cc3)c(CN(C)Cc3ccccc3)n2c1=O`, the affinity in assay [1], expressed as Ki, was 29.5 nM. The Activity in assay [2] was 90%. In assay [3], this compound showed an IC50 of 355 nM.
In the same order, the values of `CCNC(=O)Nc1ccc(-c2nc3n(Cc4c(F)cccc4F)cc(C(=O)OCC)c(=O)n3c2CN(CC(=O)NCc2cn(CCOCCOCCn3cc(CNC(=O)CN(Cc4ccccc4)Cc4c(-c5ccc(NC(=O)NCC)cc5)nc5n(Cc6c(F)cccc6F)cc(C(=O)OCC)c(=O)n45)nn3)nn2)Cc2ccccc2)cc1` are 58.9 nM, 84% and 832 nM.
In the same order, the values of `C#CCNC(=O)CN(Cc1ccccc1)Cc1c(-c2ccc(NC(=O)NCC)cc2)nc2n(Cc3c(F)cccc3F)cc(C(=O)OCC)c(=O)n12` are 5.25 nM, 98% and 1000 nM.
In the same order, the values of `CCOC(=O)c1cn(Cc2c(F)cccc2F)c2nc(-c3ccc(NC(=O)NCc4cn(CCOCCOCCn5cc(CNC(=O)Nc6ccc(-c7nc8n(Cc9c(F)cccc9F)cc(C(=O)OCC)c(=O)n8c7CN(C)Cc7ccccc7)cc6)nn5)nn4)cc3)c(CN(C)Cc3ccccc3)n2c1=O` are 23.4 nM, 94% and 955 nM.
